The target in data set [1] is T1, mouse TRPM3α2 (Mus musculus, UniProt J9SQF3). The format is cell-based. The following applies: for Hill coefficient of TRPM3 inhibition: Fluo-4-loaded HEKmTRPM3 cells, PregS-induced Ca2+ signal; for TRPM3 inhibition relative to mefenamic acid: primary screen, data not shown.
For data set [2], the target named is T1, mouse TRPM3α2. Description: Whole-cell patch-clamp of TRPM3 currents in HEKmTRPM3 cells. The format is cell-based.
The target of data set [3] is rat TRPV1 (Rattus norvegicus, UniProt O35433). The data set is described as follows: Selectivity Ca2+ assay in HEKrTRPV1 cells, capsaicin-stimulated. Conditions: capsaicin 2 μM, drug up to 50 μM. The format is cell-based. An outline of the steps:
(§1)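 Stable HEK293 lines expressing human TRPA1, rat TRPV1 or human TRPM8 were loaded in suspension with Fluo-4/AM (4 μM, 30 min, 37°C) and resuspended in HEPES-buffered saline, pH 7.4. Cells were pre-exposed to test compound in 384-well plates. After baseline reading, cells were stimulated with 30 μM AITC (TRPA1), 2 μM capsaicin (TRPV1) or 300 μM menthol (TRPM8). Background-corrected fluorescence was normalized to initial intensity (F/F₀).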

In data set [4] the target is human TRPM8 (Homo sapiens, UniProt Q7Z2W7). Description: Selectivity Ca2+ assay in HEKhTRPM8 cells, menthol-stimulated. The following applies: menthol 300 μM, drug up to 50 μM. The data set is classed as cell-based. In a few lines:
as §1

For data set [5], the target named is human ankyrin-like TRPA1 (Homo sapiens, UniProt O75762). The data set is described as follows: Selectivity Ca2+ assay in HEKhTRPA1 cells, AITC-stimulated. The data set is classed as cell-based. Conditions: AITC 30 μM; for Inhibition of AITC-induced TRPA1 activation: drug up to 50 μM. In a few lines:
as §1

Data set [6] deals with T1, mouse TRPM3α2. The format is cell-based. Conditions: 10 μM primidone, temperature 22 to 37°C, Fura-2.
The test system of data set [7] is rat DRG neurones. The data set is described as follows: Single-cell Fura-2 [Ca2+]i measurement in isolated rat DRG neurones. The format is cell-based. The following applies: 10 μM primidone.
The target of data set [8] is human TRPM3α2 (Homo sapiens, UniProt Q9HCF6). The data set is classed as cell-based. Conditions: qualitative; PregS 35 μM, primidone 25 μM. In a few lines: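 HEK293 cells were grown in MEM with Earle's salts, 10% FCS, 2 mM L-glutamine and penicillin/streptomycin. 1–2 days after seeding, they were transfected with 2 μg plasmid encoding human TRPM3α2 C-terminally fused to YFP and used 2 days later. For [Ca²⁺]i measurement, 35 μM PregS and 25 μM test compound were added sequentially. Nontransfected HEK293 cells served as control.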

In data set [9] the test system is C57BL/6J mice. Description: Pregnenolone sulfate-induced chemical pain in mice. The following applies: for Nociception as duration per single response, compared with controls: data not shown. The format is in vivo, mouse. An outline of the steps: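 Mice received i.p. test compound (0.5, 2, 10 mg·kg⁻¹, suspended in 0.5% Tween 20) or vehicle. After 20 min, 5 nmol PregS (in sterile water, 10 μL total) was injected into the right hind paw. Over 180 s, observers recorded latency to the first response, number of responses and total duration of licking, lifting and shaking. n = 8 each; mean ± SEM; one-way ANOVA.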

Data set [10] concerns C57BL/6J mice. Description: Hot plate test. The data set is classed as in vivo, mouse. The following applies: 52°C. In a few lines: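 Male C57BL/6J mice were placed on a 52°C hot plate 20 min after i.p. test compound (0.5, 2, 10 mg·kg⁻¹ in 0.5% Tween 20) or vehicle. Latency to the first nocifensive hind-paw response was recorded, with a 45 s cutoff. Mean ± SEM; one-way ANOVA.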
On the technique in general: In hot-plate and tail-flick tests a longer latency is read as antinociception.

The subject of data set [11] is C57BL/6J mice. The data set is described as follows: Exploratory motor activity. Conditions: primidone 10 mg·kg^−1 i.p., after 120 minutes. The data set is classed as in vivo, mouse. An outline of the steps: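 Male C57BL/6J mice, 10–12 weeks old. Test compound was suspended in 0.5% Tween 20, which also served as vehicle control, and given i.p. Travelled distance in an opaque open-field box was video-tracked for 5 min, both immediately before the hot plate test and 120 min after dosing. n = 10 each; mean ± SEM; one-way ANOVA.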

The subject of data set [12] is C57BL/6J mice. The data set is described as follows: Tail immersion test. The data set is classed as in vivo, mouse. Conditions: primidone 1 mg·kg^−1 i.p., 48°C. In a few lines: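 Tail immersion in male C57BL/6J mice given test compound at 1 mg·kg⁻¹ i.p. or vehicle (0.5% Tween 20). Each mouse was restrained in a 50 mL conical tube, and the distal half of the tail was dipped in water at 48.0 ± 0.5°C. Latency to vigorous tail flexion was recorded, with a 15 s cutoff. n = 10 each; mean ± SEM.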

The subject of data set [13] is C57BL/6J mice. The data set is described as follows: CFA-induced inflammatory thermal hyperalgesia, hot plate. The data set is classed as in vivo, mouse. Conditions: primidone 1 mg·kg^−1 i.p., 24 hours after CFA.
For data set [14] the following is noted: cited from earlier work.
The target in data set [15] is human TRPM2 (Homo sapiens, UniProt O94759). Description: H2O2-induced [Ca2+]i signals in HEK cells expressing human TRPM2. Conditions: diclofenac at concentrations above 1 μM, data not shown. The data set is classed as cell-based.
The conditions of data set [16]: physiological pH, no reference given; cited from earlier work.
In data set [17] the test system is TRPA1. Conditions: read-out: EC50 of TRPA1 activation; cited from earlier work.

The term IC50 denotes the concentration that inhibits the measured activity by half. Low values mean greater potency in that assay, high ones weaker potency in that assay. In general, inhibition refers to how much of the control response was suppressed. In general, EC50 refers to the concentration needed to bring the measured effect to its halfway point.

Molecules are shown by their SMILES. Where only a bound is given, the exact number is not on record here.

Chain of human TRPM8 (Q7Z2W7 whole entry): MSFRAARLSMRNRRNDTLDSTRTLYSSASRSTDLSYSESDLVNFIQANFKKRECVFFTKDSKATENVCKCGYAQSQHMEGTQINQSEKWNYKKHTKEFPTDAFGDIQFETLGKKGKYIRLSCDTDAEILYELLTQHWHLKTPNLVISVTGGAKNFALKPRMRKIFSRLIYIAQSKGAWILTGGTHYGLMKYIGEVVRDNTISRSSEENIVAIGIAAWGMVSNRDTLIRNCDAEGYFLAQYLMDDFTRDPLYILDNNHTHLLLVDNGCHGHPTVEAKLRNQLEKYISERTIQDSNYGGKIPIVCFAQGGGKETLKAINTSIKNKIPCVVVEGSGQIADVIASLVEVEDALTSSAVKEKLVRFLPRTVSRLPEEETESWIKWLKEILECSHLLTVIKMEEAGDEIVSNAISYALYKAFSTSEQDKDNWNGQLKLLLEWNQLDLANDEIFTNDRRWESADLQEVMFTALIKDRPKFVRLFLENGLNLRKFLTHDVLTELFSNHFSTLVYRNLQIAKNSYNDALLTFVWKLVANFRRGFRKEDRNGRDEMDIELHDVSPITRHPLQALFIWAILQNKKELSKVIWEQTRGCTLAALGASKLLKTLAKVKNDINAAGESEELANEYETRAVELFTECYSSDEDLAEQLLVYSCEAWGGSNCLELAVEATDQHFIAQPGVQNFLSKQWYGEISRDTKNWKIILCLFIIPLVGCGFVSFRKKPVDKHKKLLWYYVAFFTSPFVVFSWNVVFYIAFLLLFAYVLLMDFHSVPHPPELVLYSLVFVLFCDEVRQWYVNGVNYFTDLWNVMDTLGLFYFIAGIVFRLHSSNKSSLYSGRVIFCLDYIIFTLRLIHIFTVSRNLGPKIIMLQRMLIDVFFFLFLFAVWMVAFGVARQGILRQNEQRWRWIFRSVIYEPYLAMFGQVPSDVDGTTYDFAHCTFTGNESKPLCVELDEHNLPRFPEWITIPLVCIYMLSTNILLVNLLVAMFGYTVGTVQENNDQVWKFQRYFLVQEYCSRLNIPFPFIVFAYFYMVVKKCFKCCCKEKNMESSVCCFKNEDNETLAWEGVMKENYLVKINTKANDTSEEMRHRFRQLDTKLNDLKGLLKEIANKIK
T1 sequence (J9SQF3 1-1709 isoform J9SQF3-12): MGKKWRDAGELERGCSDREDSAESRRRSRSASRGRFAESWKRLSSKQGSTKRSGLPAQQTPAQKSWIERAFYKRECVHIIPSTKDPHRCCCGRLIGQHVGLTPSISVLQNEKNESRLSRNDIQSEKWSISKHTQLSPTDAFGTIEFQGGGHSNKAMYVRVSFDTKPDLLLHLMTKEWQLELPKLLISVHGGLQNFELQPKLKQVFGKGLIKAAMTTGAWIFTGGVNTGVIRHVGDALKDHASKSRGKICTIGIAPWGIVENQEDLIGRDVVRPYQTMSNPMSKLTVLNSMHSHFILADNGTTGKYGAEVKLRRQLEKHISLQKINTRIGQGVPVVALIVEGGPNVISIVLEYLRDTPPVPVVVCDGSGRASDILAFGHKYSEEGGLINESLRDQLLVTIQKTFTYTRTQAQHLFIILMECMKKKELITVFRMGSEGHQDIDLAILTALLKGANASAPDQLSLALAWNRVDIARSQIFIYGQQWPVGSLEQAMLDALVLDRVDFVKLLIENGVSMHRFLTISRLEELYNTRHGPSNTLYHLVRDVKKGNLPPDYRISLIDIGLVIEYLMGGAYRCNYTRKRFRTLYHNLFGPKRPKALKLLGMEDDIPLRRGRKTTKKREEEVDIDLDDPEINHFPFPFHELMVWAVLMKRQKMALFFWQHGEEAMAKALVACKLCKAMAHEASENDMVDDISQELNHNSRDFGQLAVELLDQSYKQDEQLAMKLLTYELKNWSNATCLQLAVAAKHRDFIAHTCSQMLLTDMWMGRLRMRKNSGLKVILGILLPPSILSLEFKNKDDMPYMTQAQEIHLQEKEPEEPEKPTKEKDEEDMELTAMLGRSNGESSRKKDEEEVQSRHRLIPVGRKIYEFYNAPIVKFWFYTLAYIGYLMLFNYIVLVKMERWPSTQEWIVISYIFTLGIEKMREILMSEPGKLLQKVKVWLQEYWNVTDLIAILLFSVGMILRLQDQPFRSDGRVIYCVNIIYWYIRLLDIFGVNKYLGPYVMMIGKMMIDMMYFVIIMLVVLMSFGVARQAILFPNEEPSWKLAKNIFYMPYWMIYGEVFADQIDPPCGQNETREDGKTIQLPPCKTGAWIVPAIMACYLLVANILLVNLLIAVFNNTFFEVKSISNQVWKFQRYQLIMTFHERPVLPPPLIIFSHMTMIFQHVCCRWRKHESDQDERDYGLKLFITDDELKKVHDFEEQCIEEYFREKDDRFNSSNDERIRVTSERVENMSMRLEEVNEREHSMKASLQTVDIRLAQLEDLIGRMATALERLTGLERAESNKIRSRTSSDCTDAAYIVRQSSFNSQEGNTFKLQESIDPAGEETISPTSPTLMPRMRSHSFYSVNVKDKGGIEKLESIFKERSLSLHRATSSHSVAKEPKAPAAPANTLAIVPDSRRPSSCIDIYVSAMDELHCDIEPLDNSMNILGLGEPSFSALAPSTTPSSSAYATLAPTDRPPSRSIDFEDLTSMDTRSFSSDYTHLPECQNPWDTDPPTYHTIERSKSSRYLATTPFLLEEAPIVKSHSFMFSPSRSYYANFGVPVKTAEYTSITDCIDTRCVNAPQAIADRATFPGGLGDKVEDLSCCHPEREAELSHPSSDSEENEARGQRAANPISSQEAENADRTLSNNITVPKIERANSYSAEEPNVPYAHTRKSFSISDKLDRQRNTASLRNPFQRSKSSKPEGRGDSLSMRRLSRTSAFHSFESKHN
Chain of human ankyrin-like TRPA1 (O75762 whole entry): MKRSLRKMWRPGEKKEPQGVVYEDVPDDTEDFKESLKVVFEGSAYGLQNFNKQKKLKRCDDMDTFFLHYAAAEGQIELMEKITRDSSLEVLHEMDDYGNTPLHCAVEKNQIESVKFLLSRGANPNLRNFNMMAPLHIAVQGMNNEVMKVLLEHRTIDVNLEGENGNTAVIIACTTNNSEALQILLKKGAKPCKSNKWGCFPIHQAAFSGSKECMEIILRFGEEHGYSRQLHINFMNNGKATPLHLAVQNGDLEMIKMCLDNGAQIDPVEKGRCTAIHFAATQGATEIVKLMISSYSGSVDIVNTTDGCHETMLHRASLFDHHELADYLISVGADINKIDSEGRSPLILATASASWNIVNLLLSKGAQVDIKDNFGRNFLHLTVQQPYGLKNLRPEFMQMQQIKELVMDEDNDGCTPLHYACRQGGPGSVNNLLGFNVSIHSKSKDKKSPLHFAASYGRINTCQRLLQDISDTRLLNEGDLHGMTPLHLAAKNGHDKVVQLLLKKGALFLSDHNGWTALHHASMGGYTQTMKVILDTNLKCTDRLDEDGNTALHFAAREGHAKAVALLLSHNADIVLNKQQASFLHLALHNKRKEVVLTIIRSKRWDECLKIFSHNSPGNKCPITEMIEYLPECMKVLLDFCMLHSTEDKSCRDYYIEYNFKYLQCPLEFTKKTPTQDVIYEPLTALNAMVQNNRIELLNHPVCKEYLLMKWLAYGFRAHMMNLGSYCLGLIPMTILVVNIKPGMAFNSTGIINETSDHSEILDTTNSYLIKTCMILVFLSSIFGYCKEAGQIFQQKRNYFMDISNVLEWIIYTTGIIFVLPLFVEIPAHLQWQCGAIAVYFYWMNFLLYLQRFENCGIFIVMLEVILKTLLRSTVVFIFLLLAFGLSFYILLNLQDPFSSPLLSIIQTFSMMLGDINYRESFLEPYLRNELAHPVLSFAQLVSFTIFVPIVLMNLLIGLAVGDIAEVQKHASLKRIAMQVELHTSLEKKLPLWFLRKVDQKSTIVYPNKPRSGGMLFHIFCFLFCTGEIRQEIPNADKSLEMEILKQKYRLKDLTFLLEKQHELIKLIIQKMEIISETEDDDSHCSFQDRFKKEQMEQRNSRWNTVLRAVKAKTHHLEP
Chain of rat TRPV1 (O35433 whole entry): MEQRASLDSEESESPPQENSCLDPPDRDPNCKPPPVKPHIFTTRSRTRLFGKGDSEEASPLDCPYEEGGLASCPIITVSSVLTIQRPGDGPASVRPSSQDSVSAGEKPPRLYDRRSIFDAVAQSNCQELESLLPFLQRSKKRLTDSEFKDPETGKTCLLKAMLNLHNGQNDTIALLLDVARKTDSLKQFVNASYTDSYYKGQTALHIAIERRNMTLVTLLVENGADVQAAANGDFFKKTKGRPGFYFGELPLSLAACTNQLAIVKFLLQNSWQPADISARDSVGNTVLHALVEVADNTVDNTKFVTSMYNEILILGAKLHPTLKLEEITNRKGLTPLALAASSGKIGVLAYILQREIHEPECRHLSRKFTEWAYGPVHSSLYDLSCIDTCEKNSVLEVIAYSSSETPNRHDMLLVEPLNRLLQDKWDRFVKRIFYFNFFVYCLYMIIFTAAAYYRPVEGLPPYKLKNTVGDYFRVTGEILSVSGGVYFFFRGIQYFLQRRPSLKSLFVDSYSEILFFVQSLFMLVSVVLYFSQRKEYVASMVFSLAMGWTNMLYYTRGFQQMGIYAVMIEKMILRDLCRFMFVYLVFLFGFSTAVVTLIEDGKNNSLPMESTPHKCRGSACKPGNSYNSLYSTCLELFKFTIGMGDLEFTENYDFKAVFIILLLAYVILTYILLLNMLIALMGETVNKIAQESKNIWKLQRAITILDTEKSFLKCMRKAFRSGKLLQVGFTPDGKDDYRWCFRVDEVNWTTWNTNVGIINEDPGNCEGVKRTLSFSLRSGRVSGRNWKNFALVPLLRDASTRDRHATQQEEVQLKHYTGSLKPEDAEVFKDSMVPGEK

Turning to `CCC1(c2ccccc2)C(=O)NCNC1=O` [primidone], the half-maximal inhibitory concentration (IC50) in [1] is around 0.6 µM. Further, in data set [1], the “Hill coefficient of TRPM3 inhibition” value came out at 1.4 ± 0.2. For the same compound, the “Effect on omega pore-like currents evoked by coapplied PregS and clotrimazole” value in data set [2] (10 μM primidone, 40 μM PregS and 10 μM clotrimazole) is listed as “inhibited”. Also, the “Effect on PregS-induced inward currents” value in data set [2] (3 and 5 μM primidone, 35 μM PregS) is recorded as “almost completely abolished”. The “Potency to block TRPM3 currents” value in [2] (electrophysiological recordings) is recorded as “submicromolar potency”. For the same compound, in data set [3], the “Inhibition of capsaicin-induced TRPV1 activation” value was “no apparent inhibition”. Further, the “Inhibition of menthol-induced TRPM8 activation” value in data set [4] is given as “no apparent inhibition”. Also, in data set [5], the “Inhibition of AITC-induced TRPA1 activation” value is reported as “no apparent inhibition”. The “Effect on [Ca2+]i during heat-induced TRPM3 activation” value in data set [6] was “rapid and reversible decrease in [Ca^2+]i”. In addition, the “Inhibition of [Ca2+]i responses of capsaicin treatment” value in data set [7] (2 μM capsaicin, data not shown) is recorded as “not discernibly inhibited”. Moreover, the “Effect on [Ca2+]i in PregS-responsive DRG neurones” value in data set [7] (PregS 35 μM) was “immediate decrease in [Ca^2+]i”. For the same compound, the “Effect on PregS-induced responses at the human TRPM3 channel” value in [8] is listed as “confirmed the effectiveness”. The “Latency and total response duration to PregS-induced pain” value in data set [9] (primidone 0.5 mg·kg^−1 i.p., 20 minutes before PregS 5 nmol i.pl.) is “significant antinociception”. In addition, the entries for the “Nociception as duration per single response, compared with controls” value in data set [9] (primidone 0.5 mg·kg^−1 i.p.) and in data set [9] (primidone 10 mg·kg^−1 i.p.) were “significantly reduced” and “intensified”, respectively. Moreover, the “Number of responses to PregS” value in data set [9] (primidone 0.5, 2 and 10 mg·kg^−1 i.p.) is “not altered”. The “Response latency on the hot plate” value in data set [10] (primidone 10 mg·kg^−1 i.p.) is recorded as “did not differ from controls”; in data set [10] (primidone 0.5 and 2 mg·kg^−1 i.p.) it was “prolonged the response latency”. Besides, in [11], the “Exploratory activity (travelled distance)” value is listed as “slight reduction of exploratory activity”. Moreover, the “Latency to tail withdrawal” value in [12] is reported as “prolonged the latency to tail withdrawal”. Besides, the “CFA-induced sensitization, hot plate latency” value in [13] is recorded as “prevented the signs of CFA-induced sensitization”. Besides, the Therapeutic plasma concentrations in [14] was 20 to 50 µM. Also, the Plasma protein binding result in [14] (no reference given) is given as “less than 10%”. Besides, the Relative distribution volume in data set [14] (no reference given) is 0.6 L/kg.
For `O=C(O)Cc1ccccc1Nc1c(Cl)cccc1Cl` [diclofenac], the “Hill coefficient of TRPM3 inhibition” value in data set [1] is on record as 1.2 ± 0.1. For the same compound, in [2] (25 μM diclofenac in bath, 35 μM PregS), the “Effect on PregS-induced inward and outward currents” value is “almost completely abolished”. Moreover, the “Effect of intracellularly perfused drug on PregS-induced currents” value in [2] (25 μM diclofenac in pipette solution) is on record as “did not prevent PregS-induced currents”. Also, the inhibition at 5 µM in data set [2] (read-out: Inhibition of depolarizing inward currents) was around 70%. Further, in [4], the “Inhibition of menthol-induced TRPM8 activation” value is “almost unaffected”. In addition, the “Attenuation of responses to AITC stimulation” value in data set [5] (diclofenac at concentrations higher than 50 μM) was “about 50%”. In addition, in [15], the “Inhibition of H2O2-induced [Ca2+]i signals” value was “partial inhibition”. Also, in data set [16], the “Share of deprotonized, negatively charged microspecies” value was above 99%. Further, the EC50 in [17] is 210 µM.
Take `CNCCCC12CCC(c3ccccc31)c1ccccc12` [maprotiline]: the “Inhibition of capsaicin-induced TRPV1 activation” value in [3] is “no apparent inhibition”. Besides, the “Inhibition of menthol-induced TRPM8 activation” value in data set [4] is on record as “no apparent inhibition”. Further, the “Inhibition of AITC-induced TRPA1 activation” value in data set [5] is on record as “no apparent inhibition”.
With `Cc1c(Cl)cccc1Nc1ccccc1C(=O)O` [tolfenamic acid], the “TRPM3 inhibition relative to mefenamic acid” value in data set [1] is “less potent and poorly specific TRPM3 inhibitors”.
With `CCC1(c2ccccc2)C(=O)NC(=O)NC1=O` [phenobarbital], the “Plasma concentration of the major active metabolite during primidone therapy” value in [14] was 15 to 40 µM.
Turning to `O=C(O)c1ccccc1Nc1cccc(C(F)(F)F)c1` [flufenamic acid], in data set [1], the “TRPM3 inhibition relative to mefenamic acid” value was “less potent and poorly specific TRPM3 inhibitors”.

These data come from PMC5402713 (Pain, 2017).
